Test results reported in ChEMBL document CHEMBL1811838, “Antimalarial activity of natural and synthetic prodiginines” (J Med Chem, 2011).
Active and inactive are the calls of the source. No cut-off for these calls is given here.

Columns and labels:
Plasmodium yoelii [1] = test: Antimalarial activity Plasmodium yoelii infected in CF-1 mouse assessed as reduction of parasitemia at 25 mg/kg, po qd for 3 days administered 24 hrs after infection measured after 24 hrs last dose relative to control; format: functional; parameters: scale not given: the % may be the effect or the level left
Summary of the method: (§1)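 Female outbred CF-1 mice infected iv (tail vein) with 5 × 10^5 P. yoelii Kenya-infected erythrocytes. Groups of five given compound or vehicle alone by gavage in caprylic/capric triglyceride once daily for 3 days starting 24 h post-infection. One day after last dose, Giemsa-stained thin smears scored microscopically for % infected erythrocytes vs untreated controls. Group mean weight day 3 vs day 0. Smear-negative mice followed; parasite-free at 28 days counted cured.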

Plasmodium falciparum [2] = test: Antimalarial activity multidrug-resistant Plasmodium falciparum Dd2 after 72 hrs by SYBR Green I based fluorescence assay; format: functional, organism-based; settings: Dd2, 72 h
Summary of the method: (§2)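 P. falciparum (D6 pansensitive; Dd2 MDR) cultured under standard conditions and grown 72 h with varying compound concentrations, chloroquine positive control or no drug, each condition in quadruplicate. Growth measured by SYBR Green I fluorescence with minor modifications; IC50 = concentration inhibiting growth by 50%.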

Plasmodium falciparum [3] = test: Antimalarial activity Plasmodium falciparum D6 after 72 hrs by SYBR Green I based fluorescence assay; format: functional, organism-based; settings: D6, 72 h; summary of the method: as §2
[4] = Toxicity in C57BL/6J mouse splenic lymphocytes after 72 hrs by Alamar blue Assay; format: cell-based; settings: splenic lymphocyte
Summary of the method: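 Splenic lymphocytes from C57BL/6J mice washed, then stimulated with 1 μg/mL concanavalin A in RPMI/10% FBS with 50 μM β-mercaptoethanol. Seeded at 2 × 10^5 cells/well with serially diluted compound for 72 h at 37 °C, 5% CO2. Resazurin added (final 10 μM) for another 24 h; fluorescence read at ex 560/em 590 nm.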

Mus musculus [5] = test: Toxicity in Plasmodium yoelii infected CF-1 mouse assessed as weight loss at 25 mg/kg, po qd for 3 days relative to control; format: organism-based; parameters: dose 25 mg/kg, route oral; settings: in vivo, 72 h
Summary of the method: (§3)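 Female outbred CF-1 mice were infected i.v. via the tail vein with 5 × 10^5 P. yoelii Kenya-infected erythrocytes, in groups of five. Compound or vehicle alone was given by gavage in caprylic/capric triglyceride once daily for 3 days, starting 24 h post-infection. One day after the last dose, Giemsa-stained thin smears were scored by microscopy for % parasitemia versus untreated controls. Group mean weight was recorded as day 3 versus day 0.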

Mus musculus [6] = test: Toxicity in Plasmodium yoelii infected CF-1 mouse assessed as weight loss at 5 mg/kg, po qd for 3 days relative to control; format: organism-based; parameters: dose 5 mg/kg, route oral; settings: in vivo, 72 h; summary of the method: as §3
Plasmodium yoelii [7] = test: Antimalarial activity Plasmodium yoelii infected in CF-1 mouse assessed as reduction of parasitemia at 5 mg/kg, po qd for 3 days administered 24 hrs after infection measured after 24 hrs last dose relative to control; format: functional; parameters: scale not given: the % may be the effect or the level left; summary of the method: as §3
Plasmodium yoelii [8] = test: Antimalarial activity Plasmodium yoelii infected in CF-1 mouse assessed as complete parasite clearance at 100 mg/kg, po qd for 3 days administered 24 hrs after infection measured after 24 hrs last dose; format: functional, organism-based; parameters: dose 100 mg/kg; summary of the method: as §1
Mus musculus [9] = test: Toxicity in Plasmodium yoelii infected CF-1 mouse assessed as temporary weight loss at 100 mg/kg, po qd for 3 days; format: organism-based; parameters: dose 100 mg/kg, route oral; settings: in vivo, 72 h; summary of the method: as §1

SMILES	Activity (Plasmodium yoelii [1])	IC50 (Plasmodium falciparum [2])	IC50 (Plasmodium falciparum [3])	IC50 [4]	Activity (Mus musculus [5])	Activity (Mus musculus [6])	Activity (Plasmodium yoelii [7])	Activity (Plasmodium yoelii [8])	Activity (Mus musculus [9])
CCCc1cc(Cc2ccc(Cl)cc2)c(/C=C2\N=C(c3ccc[nH]3)C=C2OC)[nH]1	100%	2.6 nM	3 nM	< 125 nM	87.6%	102.9%	94%	–	–
CCC1CCCCCCCCC2=N/C(=C\c3[nH]c(-c4ccc[nH]4)cc3OC)C1=C2 (centres undefined) [METACYCLOPRODIGININE]	>99%	–	1.7 nM	–	–	–	–	Active	Toxic
CCCCCCCCc1cc(Cc2ccc(Cl)cc2)c(/C=C2\N=C(c3ccc[nH]3)C=C2OC)[nH]1	100%	12 nM	16 nM	1100 nM	93.4%	100.2%	72%	–	–
COC1=CC(c2ccc[nH]2)=N/C1=C\c1[nH]ccc1Cc1ccc(Cl)cc1	90%	81 nM	65 nM	< 125 nM	105%	101.2%	38%	–	–
CCCc1cc(CCC2CCCCC2)c(/C=C2\N=C(c3ccc[nH]3)C=C2OC)[nH]1	100%	1.3 nM	1.7 nM	< 125 nM	84.5%	101.5%	97%	–	–
CCCCCCCCc1cc(CCC)c(/C=C2\N=C(c3ccc[nH]3)C=C2OC)[nH]1	100%	2.7 nM	2.9 nM	< 125 nM	92.4%	100.1%	90%	–	–
CCCCCCc1cc(Cc2ccc(Cl)cc2)c(/C=C2\N=C(c3ccc[nH]3)C=C2OC)[nH]1	100%	1.8 nM	2 nM	< 125 nM	96%	100.3%	99%	–	–
COC1=CC(c2ccc[nH]2)=N/C1=C\c1[nH]c(Cc2ccc(Cl)cc2)cc1Cc1ccc(Cl)cc1	100%	4.8 nM	6.1 nM	< 125 nM	102.5%	107.5%	92%	–	–
COC1=CC(c2ccc[nH]2)=N/C1=C\c1[nH]c(Cc2ccc(Br)cc2)cc1Cc1ccc(Br)cc1	–	11 nM	14 nM	< 125 nM	–	–	–	–	–
CCCCCCc1cc(CCC)c(/C=C2\N=C(c3ccc[nH]3)C=C2OC)[nH]1	–	4 nM	4.5 nM	< 125 nM	–	–	–	–	–
